In article PMC6919324 (European journal of pharmaceutics and biopharmaceutics : …, 2019):

Key:
P-gp [1] = target: T1, P-gp (Homo sapiens, UniProt P08183); assay: Caco-2 transwell basolateral to apical transport of P-gp substrates; assay type: in vitro ADME
P-gp [2] = target: T1, P-gp; assay: Biosimilar mucus transport study of R123 in Caco-2 transwells; assay type: in vitro ADME
P-gp [3] = target: P-gp (Mus musculus, UniProt P21447); assay: Ex vivo mouse jejunum intestinal sac, mucosal to serosal R123 transport; assay type: in vitro ADME, BALB/c mice; conditions: BALB/c, with microdevices, 3000 microdevices/cm^2
Procedure, shortened: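 Intestinal sacs from three BALB/c mice aged 18–20 weeks, with one end tied off, were incubated in media at 37°C. Over time the serosal-side solution was removed and replaced with fresh media. Fluorescence of the removed solution was read at excitation 495 nm and emission 560 nm.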

T1 sequence (P08183 whole entry): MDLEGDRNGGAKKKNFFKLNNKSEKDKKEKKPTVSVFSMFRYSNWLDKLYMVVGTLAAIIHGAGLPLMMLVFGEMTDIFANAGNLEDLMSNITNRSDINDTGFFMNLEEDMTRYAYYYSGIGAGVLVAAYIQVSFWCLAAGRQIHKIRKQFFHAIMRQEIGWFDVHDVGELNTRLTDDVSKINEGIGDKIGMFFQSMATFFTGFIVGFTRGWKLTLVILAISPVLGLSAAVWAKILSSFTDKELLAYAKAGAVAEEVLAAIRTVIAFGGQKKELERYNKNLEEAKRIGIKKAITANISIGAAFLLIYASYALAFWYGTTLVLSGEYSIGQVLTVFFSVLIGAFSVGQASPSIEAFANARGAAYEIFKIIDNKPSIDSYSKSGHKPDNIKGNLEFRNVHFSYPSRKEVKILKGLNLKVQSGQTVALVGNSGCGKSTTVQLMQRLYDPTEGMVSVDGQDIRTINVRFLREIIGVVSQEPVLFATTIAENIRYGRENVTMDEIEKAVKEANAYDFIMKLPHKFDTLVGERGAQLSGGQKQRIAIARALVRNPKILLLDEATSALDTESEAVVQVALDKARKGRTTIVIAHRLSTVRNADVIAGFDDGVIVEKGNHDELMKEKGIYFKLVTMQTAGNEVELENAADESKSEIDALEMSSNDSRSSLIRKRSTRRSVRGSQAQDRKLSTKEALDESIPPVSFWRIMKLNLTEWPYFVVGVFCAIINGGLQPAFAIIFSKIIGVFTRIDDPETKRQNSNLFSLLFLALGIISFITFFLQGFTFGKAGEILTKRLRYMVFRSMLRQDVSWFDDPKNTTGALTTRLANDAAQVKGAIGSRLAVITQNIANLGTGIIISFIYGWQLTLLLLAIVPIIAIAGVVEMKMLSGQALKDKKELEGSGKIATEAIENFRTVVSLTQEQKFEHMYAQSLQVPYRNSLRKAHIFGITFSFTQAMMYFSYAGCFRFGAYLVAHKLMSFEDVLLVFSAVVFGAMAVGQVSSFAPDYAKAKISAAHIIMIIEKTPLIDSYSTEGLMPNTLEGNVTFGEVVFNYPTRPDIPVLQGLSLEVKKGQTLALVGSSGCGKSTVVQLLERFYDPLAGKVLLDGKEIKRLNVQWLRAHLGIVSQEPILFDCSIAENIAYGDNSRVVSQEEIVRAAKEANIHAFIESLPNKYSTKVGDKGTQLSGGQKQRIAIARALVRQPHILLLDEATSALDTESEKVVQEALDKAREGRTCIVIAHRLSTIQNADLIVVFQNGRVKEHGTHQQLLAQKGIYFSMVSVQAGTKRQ
Chain of P-gp (Mus musculus, UniProt P21447) (P21447 whole entry): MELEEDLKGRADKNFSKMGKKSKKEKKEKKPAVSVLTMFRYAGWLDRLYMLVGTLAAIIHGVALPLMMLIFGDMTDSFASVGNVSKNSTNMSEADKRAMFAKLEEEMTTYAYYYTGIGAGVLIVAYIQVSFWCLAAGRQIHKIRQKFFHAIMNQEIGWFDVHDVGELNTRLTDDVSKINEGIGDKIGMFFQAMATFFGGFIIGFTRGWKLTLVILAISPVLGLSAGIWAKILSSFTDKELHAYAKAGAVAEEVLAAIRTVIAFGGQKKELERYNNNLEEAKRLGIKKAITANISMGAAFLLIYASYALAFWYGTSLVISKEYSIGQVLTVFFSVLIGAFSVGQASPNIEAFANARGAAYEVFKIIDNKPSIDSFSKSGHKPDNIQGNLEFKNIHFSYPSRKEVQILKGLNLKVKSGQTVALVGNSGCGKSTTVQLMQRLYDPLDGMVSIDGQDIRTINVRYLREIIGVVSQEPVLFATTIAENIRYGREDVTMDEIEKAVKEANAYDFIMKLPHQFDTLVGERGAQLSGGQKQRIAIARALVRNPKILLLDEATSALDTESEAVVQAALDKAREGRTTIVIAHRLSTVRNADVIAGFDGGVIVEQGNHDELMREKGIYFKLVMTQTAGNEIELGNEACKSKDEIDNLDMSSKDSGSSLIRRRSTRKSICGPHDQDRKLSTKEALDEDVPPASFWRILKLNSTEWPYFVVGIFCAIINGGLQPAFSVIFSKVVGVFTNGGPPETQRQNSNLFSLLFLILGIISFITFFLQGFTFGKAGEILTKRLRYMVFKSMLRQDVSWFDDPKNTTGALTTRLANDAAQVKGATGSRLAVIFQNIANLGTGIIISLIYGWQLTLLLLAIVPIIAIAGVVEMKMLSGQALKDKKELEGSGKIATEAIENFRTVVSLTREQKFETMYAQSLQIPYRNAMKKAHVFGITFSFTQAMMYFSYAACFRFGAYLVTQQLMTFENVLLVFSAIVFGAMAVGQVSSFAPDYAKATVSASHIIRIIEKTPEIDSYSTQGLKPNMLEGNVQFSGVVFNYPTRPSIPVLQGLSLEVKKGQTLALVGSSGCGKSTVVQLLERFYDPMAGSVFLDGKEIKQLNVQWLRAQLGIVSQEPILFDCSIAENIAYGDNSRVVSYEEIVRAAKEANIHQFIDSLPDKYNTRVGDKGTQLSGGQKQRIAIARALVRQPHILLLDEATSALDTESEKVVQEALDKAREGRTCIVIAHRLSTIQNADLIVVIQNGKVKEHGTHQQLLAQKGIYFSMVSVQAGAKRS

Papp B→A (P-gp [1]) [×10⁻⁶ cm/s]	Papp B→A at 5 µM (P-gp [2]) [×10⁻⁶ cm/s]	Papp at 5 µM (P-gp [3]) [×10⁻⁶ cm/s]	Structure (SMILES)
1.9 ± 0.35			COc1cccc2c1C(=O)c1c(O)c3c(c(O)c1C2=O)C[C@@](O)(C(=O)CO)C[C@@H]3O[C@H]1C[C@H](N)[C@H](O)[C@H](C)O1 [Doxorubicin, doxorubicin]
8.03 ± 3.5	9.25 ± 3.8	0.35	COC(=O)c1ccccc1-c1c2ccc(=N)cc-2oc2cc(N)ccc12 [R123, rhodamine 123]
